According to ChEMBL document CHEMBL4020844, “Regio- and Stereospecific Synthesis of Oridonin D-Ring Aziridinated Analogues for the Treatment of Triple-Negative Breast Cancer via Mediated Irreversible Covalent Warheads” (J Med Chem, 2018):
Active and inactive are the calls of the source. The rule behind the calls is not given here.

Assays:
[1] = test system: MDA-MB-231; assay: Induction of apoptosis in human MDA-MB-231 cells assessed as early apoptotic cells at 5 uM after 48 hrs by Annexin V-FITC/propidium iodide staining based flow cytometry (reference value: 1.85%); assay type: functional
[2] = test system: MDA-MB-231; assay: Inhibition of colony formation in human MDA-MB-231 cells after 2 weeks by crystal violet staining based assay; assay type: functional, cell-based
Summary of the method: (§1)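 Cells were seeded at 600 per well (MDA-MB-231) or 800 per well (MDA-MB-468, SK-BR3, MCF-7). After 24 h they were exposed to 1, 5, 10, 15 or 20 μM, or DMSO, with medium plus compound renewed every 72 h for 2 weeks. Wells were PBS-washed, stained with 0.01% crystal violet for 10 min, washed, dried and photographed.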

[3] = test system: MDA-MB-231; assay: Induction of apoptosis in human MDA-MB-231 cells assessed as live cells at 20 uM after 48 hrs by Annexin V-FITC/propidium iodide staining based flow cytometry (reference value: 90.35%); assay type: functional
[4] = test system: MDA-MB-231; assay: Induction of apoptosis in human MDA-MB-231 cells assessed as late apoptotic cells at 1 uM after 48 hrs by Annexin V-FITC/propidium iodide staining based flow cytometry (reference value: 6.3%); assay type: functional
[5] = test system: MCF-10A; assay: Antiproliferative activity against human MCF10A cells up to 100 uM after 48 hrs by MTT assay
[6] = test system: MDA-MB-231; assay: Induction of apoptosis in human MDA-MB-231 cells assessed as dead cells at 1 uM after 48 hrs by Annexin V-FITC/propidium iodide staining based flow cytometry (reference value: 1.5%); assay type: functional
[7] = test system: MDA-MB-231; assay: Induction of apoptosis in human MDA-MB-231 cells assessed as early apoptotic cells at 20 uM after 48 hrs by Annexin V-FITC/propidium iodide staining based flow cytometry (reference value: 1.85%); assay type: functional
[8] = test system: MDA-MB-468; assay: Inhibition of colony formation in human MDA-MB-468 cells after 2 weeks by crystal violet staining based assay; assay type: functional, cell-based; summary of the method: as §1
[9] = test system: MDA-MB-231; assay: Induction of apoptosis in human MDA-MB-231 cells assessed as early apoptotic cells at 1 uM after 48 hrs by Annexin V-FITC/propidium iodide staining based flow cytometry (reference value: 1.85%); assay type: functional
[10] = test system: MDA-MB-231; assay: Induction of apoptosis in human MDA-MB-231 cells after 48 hrs by Annexin V-FITC/propidium iodide staining based flow cytometry; assay type: functional, cell-based
[11] = test system: MDA-MB-231; assay: Induction of apoptosis in human MDA-MB-231 cells assessed as reduction in Bcl2 to Bax ratio at 1 to 20 uM after 48 hrs by Western blot analysis; assay type: functional, cell-based
Summary of the method: (§2)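 MDA-MB-231 cells were exposed to DMSO or compound at several concentrations for 48 h, then lysed. Protein was measured by Bradford with a BSA standard. 40 μg total protein was run on SDS-PAGE and transferred to nitrocellulose, then blocked with 5% milk. Primary antibodies were applied overnight: Bcl-2 1:200, cleaved PARP 1:500, NF-κB 1:1000, Bax 1:1000, β-actin 1:2000. Detection was by ECL.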

[12] = test system: MDA-MB-231; assay: Induction of apoptosis in human MDA-MB-231 cells assessed as early apoptotic cells at 10 uM after 48 hrs by Annexin V-FITC/propidium iodide staining based flow cytometry (reference value: 1.85%); assay type: functional
[13] = test system: SK-BR-3; assay: Inhibition of colony formation in human SK-BR-3 cells after 2 weeks by crystal violet staining based assay; assay type: functional, cell-based; summary of the method: as §1
[14] = test system: MDA-MB-231; assay: Antitumor activity against human MDA-MB-231 cells xenografted in nude mouse assessed as tumor growth inhibition at 10 to 15 mg/kg, ip daily for 10 days; assay type: functional, organism-based
Summary of the method: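 Orthotopic model: female nude mice, 6–8 weeks old. MDA-MB-231 cells (1.0 × 10^6 in PBS) were injected into the no. 3 mammary fat pad, and mice were randomized into 4 groups. Once tumors reached 80–100 mm3, mice received 10 or 15 mg/kg daily by intraperitoneal injection in DMSO vehicle. Tumor volume (0.5 × L × W2) and body weight were measured daily. Mean ± SEM.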

[15] = test system: MDA-MB-468; assay: Antiproliferative activity against human MDA-MB-468 cells after 72 hrs by MTT assay; assay type: functional, cell-based
Summary of the method: (§3)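 MTT proliferation assay. Cells were seeded at 1 × 10^4 per well and exposed to DMSO or compound at 0.1, 0.33, 1.0, 3.3 and 10 μM for 72 h. MTT reagent was added, and OD at 560 nm was read after 1 h at 37°C. Each concentration was tested in quadruplicate wells.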

[16] = test system: MDA-MB-231; assay: Antiproliferative activity against human MDA-MB-231 cells after 72 hrs by MTT assay; assay type: functional, cell-based; summary of the method: as §3
[17] = test system: MDA-MB-231; assay: Downregulation of NF-kB p65 protein expression in human MDA-MB-231 cells after 48 hrs by Western blot analysis; assay type: functional, cell-based; summary of the method: as §2
[18] = test system: MDA-MB-231; assay: Induction of apoptosis in human MDA-MB-231 cells assessed as dead cells at 5 uM after 48 hrs by Annexin V-FITC/propidium iodide staining based flow cytometry (reference value: 1.5%); assay type: functional
[19] = test system: SK-BR-3; assay: Antiproliferative activity against human SK-BR-3 cells after 72 hrs by MTT assay; assay type: functional, cell-based; summary of the method: as §3
[20] = test system: MDA-MB-231; assay: Induction of apoptosis in human MDA-MB-231 cells assessed as late apoptotic cells at 10 uM after 48 hrs by Annexin V-FITC/propidium iodide staining based flow cytometry (reference value: 6.3%); assay type: functional
[21] = test system: MDA-MB-231; assay: Induction of apoptosis in human MDA-MB-231 cells assessed as late apoptotic cells at 5 uM after 48 hrs by Annexin V-FITC/propidium iodide staining based flow cytometry (reference value: 6.3%); assay type: functional
[22] = Glutathione reactivity in pH 7.4 deuterated phosphate buffer assessed as reaction half life at 10 mg up to 120 mins in presence of 1.5 to 2 equiv of GSH by 1H NMR analysis; assay type: physicochemical; details: pH 7.4, 2 h
Summary of the method: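 Glutathione (1.5–2 equiv) was incubated with compound at 37°C in DMSO-d6 mixed with sodium phosphate buffer in D2O, pH 7.4. Reactivity was monitored by 1H NMR.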

[23] = test system: MDA-MB-231; assay: Induction of apoptosis in human MDA-MB-231 cells assessed as live cells at 10 uM after 48 hrs by Annexin V-FITC/propidium iodide staining based flow cytometry (reference value: 90.35%); assay type: functional
[24] = test system: MDA-MB-231; assay: Induction of apoptosis in human MDA-MB-231 cells assessed as live cells at 1 uM after 48 hrs by Annexin V-FITC/propidium iodide staining based flow cytometry (reference value: 90.35%); assay type: functional
[25] = test system: MDA-MB-231; assay: Induction of apoptosis in human MDA-MB-231 cells assessed as live cells at 15 uM after 48 hrs by Annexin V-FITC/propidium iodide staining based flow cytometry (reference value: 90.35%); assay type: functional
[26] = test system: MDA-MB-231; assay: Induction of apoptosis in human MDA-MB-231 cells assessed as dead cells at 10 uM after 48 hrs by Annexin V-FITC/propidium iodide staining based flow cytometry (reference value: 1.5%); assay type: functional
[27] = test system: MDA-MB-231; assay: Induction of apoptosis in human MDA-MB-231 cells assessed as upregulation of cleaved PARP after 48 hrs by Western blot analysis; assay type: functional, cell-based; summary of the method: as §2
[28] = Glutathione reactivity in pH 7.4 deuterated phosphate buffer assessed as GSH adduct formation at 10 mg after 1 hr in presence of 1.5 to 2 equiv of GSH by HRMS analysis
[29] = test system: MCF7; assay: Antiproliferative activity against human MCF7 cells after 72 hrs by MTT assay; assay type: functional, cell-based; summary of the method: as §3
[30] = test system: MDA-MB-231; assay: Induction of apoptosis in human MDA-MB-231 cells assessed as dead cells at 20 uM after 48 hrs by Annexin V-FITC/propidium iodide staining based flow cytometry (reference value: 1.5%); assay type: functional
[31] = test system: MDA-MB-231; assay: Induction of apoptosis in human MDA-MB-231 cells assessed as live cells at 5 uM after 48 hrs by Annexin V-FITC/propidium iodide staining based flow cytometry (reference value: 90.35%); assay type: functional
[32] = test system: MDA-MB-231; assay: Induction of apoptosis in human MDA-MB-231 cells assessed as late apoptotic cells at 15 uM after 48 hrs by Annexin V-FITC/propidium iodide staining based flow cytometry (reference value: 6.3%); assay type: functional
[33] = test system: MDA-MB-231; assay: Induction of apoptosis in human MDA-MB-231 cells assessed as early apoptotic cells at 15 uM after 48 hrs by Annexin V-FITC/propidium iodide staining based flow cytometry (reference value: 1.85%); assay type: functional
[34] = test system: MDA-MB-231; assay: Induction of apoptosis in human MDA-MB-231 cells assessed as late apoptotic cells at 20 uM after 48 hrs by Annexin V-FITC/propidium iodide staining based flow cytometry (reference value: 6.3%); assay type: functional
[35] = test system: MCF7; assay: Inhibition of colony formation in human MCF7 cells after 2 weeks by crystal violet staining based assay; assay type: functional, cell-based; summary of the method: as §1

With `C=CC(=O)N1CC12C(=O)[C@@]13[C@@H]4OC(C)(C)O[C@@]15OC[C@@]1([C@H]([C@@H]5O)C(C)(C)CC[C@@H]1O)[C@@H]3CC[C@H]42` (some centres not stated) the Activity [1] was 3.6%, the inhibition [2] was “Active” and the Activity [3] was 50.35%. For the same compound, the Activity [4] was 6.05%, the Activity [5] was “Non-Toxic” and the Activity [6] was 1.95%. For the same compound, the Activity [7] was 2.95%, the inhibition [8] was “Active” and the Activity [9] was 2.5%. For the same compound, the Activity [10] was “Dose-dependent effect”, the Activity [11] was “Active” and the Activity [12] was 5.45%. For the same compound, the inhibition [13] was “Active”, the TGI [14] was “Active” and the Activity [15] was “Dose-dependent effect”. For the same compound, the Activity [16] was “Dose-dependent effect”, the IC50 ([16]; MDA-MB-231, 72 h) was 8.32 µM and the Activity [17] was “Dose-dependent effect”. The Activity [18] was 1.75%, the Activity [19] was “Dose-dependent effect” and the Activity [20] was 12.75%. For the same compound, the Activity [21] was 6.7%, the t1/2 [22] was 30 to 60 min and the Activity [23] was 79.05%. For the same compound, the Activity [24] was 89.5%, the Activity [25] was 70.25% and the Activity [26] was 2.75%. For the same compound, the Activity [27] was “Dose-dependent effect”, the Drug metabolism [28] was “Metabolite detected” and the Activity [29] was “Dose-dependent effect”. The IC50 ([29]; MCF7, 72 h) was 9.39 µM, the Activity [30] was 2.05% and the Activity [31] was 87.95%. It also gave an Activity [32] of 21.6%, an Activity [33] of 5.2% and an Activity [34] of 44.65%. The inhibition [35] was “Active”.
